The inhibition is how much of the control response was suppressed.

Consider eleven molecules from ChEMBL document CHEMBL1122206, “Use of adenine nucleotide derivatives to assess the potential of exo-active-site-directed reagents as species- or isozyme-specific enzyme inactivators. 5. Interactions of adenosine 5'-triphosphate derivatives with rat pyruvate kinases, Escherichia coli thymidine kinase, and yeast and rat …” (1982).

The nature of assay [1]: Tested for the velocity of 2.8 mM compound relative to that of 2.8 mM MgATP in the assay. In a few lines: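 E. coli TK substrate test. 0.5 h after adding inhibitor, the mixture was diluted to 2.8 mM derivative in thymidine assay medium without ATP and with 1.42 mM MnCl2. Incubated 15 min at 37 °C, in the linear range. [14C]TMP formed was compared with that from 2.8 mM ATP under the same conditions.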

For assay [2], the target named is Thymidine kinase (Escherichia coli) (UniProt P23331). Nature of the assay: Compound was tested for the lose of thymidine kinase activity after 6 hr, at 0 degrees celsius, with 10 mM ATP derivative. values were expressed in percent.
Assay [3] shares this target. Nature of the assay: Compound was tested for the initial inhibition of thymidine kinase by 1.4 mM compound in the presence of 5.7 mM ATP in Escherichia coli.
Assay [4] has the same target. Nature of the assay: Compound was tested for the loss of thymidine kinase activity from Escherichia coli after 6 hr at 0 degrees C at 10 mM.
The target in assay [5] is T1, Hexokinase-3 (Rattus norvegicus) (UniProt P27926).
T1 sequence (whole entry): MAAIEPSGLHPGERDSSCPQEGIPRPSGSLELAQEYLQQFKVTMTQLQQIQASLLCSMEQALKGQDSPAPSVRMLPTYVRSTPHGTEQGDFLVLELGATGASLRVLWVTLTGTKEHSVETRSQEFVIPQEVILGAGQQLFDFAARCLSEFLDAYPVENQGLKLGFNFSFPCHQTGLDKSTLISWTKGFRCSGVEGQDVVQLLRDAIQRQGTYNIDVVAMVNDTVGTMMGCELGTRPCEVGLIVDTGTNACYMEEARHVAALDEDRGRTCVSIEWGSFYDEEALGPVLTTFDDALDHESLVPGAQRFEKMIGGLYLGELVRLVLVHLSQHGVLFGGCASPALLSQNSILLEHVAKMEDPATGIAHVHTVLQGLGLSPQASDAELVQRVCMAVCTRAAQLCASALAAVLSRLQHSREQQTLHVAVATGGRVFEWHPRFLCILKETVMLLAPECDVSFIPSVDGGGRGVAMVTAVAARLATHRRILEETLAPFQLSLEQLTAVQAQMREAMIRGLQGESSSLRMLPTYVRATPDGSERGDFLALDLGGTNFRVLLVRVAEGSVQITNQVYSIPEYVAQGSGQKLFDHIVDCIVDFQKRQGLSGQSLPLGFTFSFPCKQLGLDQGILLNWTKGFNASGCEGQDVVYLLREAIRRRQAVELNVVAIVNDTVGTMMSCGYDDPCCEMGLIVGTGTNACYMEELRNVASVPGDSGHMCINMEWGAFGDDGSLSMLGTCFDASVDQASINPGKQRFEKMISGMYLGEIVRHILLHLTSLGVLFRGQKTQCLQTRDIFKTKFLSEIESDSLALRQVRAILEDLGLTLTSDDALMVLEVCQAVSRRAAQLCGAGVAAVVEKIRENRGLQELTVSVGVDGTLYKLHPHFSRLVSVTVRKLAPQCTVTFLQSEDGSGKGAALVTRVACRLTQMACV
Nature of the assay: Time dependent inhibition of Hexokinase type III activity after 6 h, at 22 degrees celsius, at 5 mM.

The target of assay [6] is T2, Hexokinase-2 (Rattus norvegicus) (UniProt P27881).
T2 sequence (whole entry): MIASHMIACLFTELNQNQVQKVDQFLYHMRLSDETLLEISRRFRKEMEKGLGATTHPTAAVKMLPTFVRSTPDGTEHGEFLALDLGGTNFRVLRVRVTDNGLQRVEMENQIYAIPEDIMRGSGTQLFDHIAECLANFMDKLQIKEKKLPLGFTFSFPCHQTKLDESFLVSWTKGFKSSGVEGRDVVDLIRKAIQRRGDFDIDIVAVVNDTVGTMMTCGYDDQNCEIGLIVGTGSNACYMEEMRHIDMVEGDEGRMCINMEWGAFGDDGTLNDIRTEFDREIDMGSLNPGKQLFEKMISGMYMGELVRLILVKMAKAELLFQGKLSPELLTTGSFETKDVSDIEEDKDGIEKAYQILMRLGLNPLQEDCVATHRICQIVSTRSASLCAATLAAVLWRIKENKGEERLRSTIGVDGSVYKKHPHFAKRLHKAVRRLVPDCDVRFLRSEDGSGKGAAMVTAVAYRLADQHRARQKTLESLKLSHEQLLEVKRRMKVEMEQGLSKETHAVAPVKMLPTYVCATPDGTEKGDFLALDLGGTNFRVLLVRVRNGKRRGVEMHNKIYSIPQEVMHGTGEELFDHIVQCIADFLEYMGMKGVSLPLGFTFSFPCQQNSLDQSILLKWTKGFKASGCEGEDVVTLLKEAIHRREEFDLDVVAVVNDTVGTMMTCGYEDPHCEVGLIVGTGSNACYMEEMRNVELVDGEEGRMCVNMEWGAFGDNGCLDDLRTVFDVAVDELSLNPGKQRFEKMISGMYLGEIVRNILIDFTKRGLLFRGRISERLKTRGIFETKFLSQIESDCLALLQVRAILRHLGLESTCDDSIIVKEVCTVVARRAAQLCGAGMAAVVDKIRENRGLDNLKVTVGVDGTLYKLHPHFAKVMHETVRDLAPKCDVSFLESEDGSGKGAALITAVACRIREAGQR
Nature of the assay: Time dependent inhibition of hexokinase 2 activity after 6 h, at 5 mM compound.

Assay [7] deals with Saccharomyces cerevisiae. Nature of the assay: Time dependent inhibition of hexokinase activity after 6 hr, at 22 degrees celsius, with 5 mM ATP derivative in yeast.
Assay [8] addresses T3, Hexokinase-1 (Rattus norvegicus) (UniProt P05708).
T3 sequence (whole entry): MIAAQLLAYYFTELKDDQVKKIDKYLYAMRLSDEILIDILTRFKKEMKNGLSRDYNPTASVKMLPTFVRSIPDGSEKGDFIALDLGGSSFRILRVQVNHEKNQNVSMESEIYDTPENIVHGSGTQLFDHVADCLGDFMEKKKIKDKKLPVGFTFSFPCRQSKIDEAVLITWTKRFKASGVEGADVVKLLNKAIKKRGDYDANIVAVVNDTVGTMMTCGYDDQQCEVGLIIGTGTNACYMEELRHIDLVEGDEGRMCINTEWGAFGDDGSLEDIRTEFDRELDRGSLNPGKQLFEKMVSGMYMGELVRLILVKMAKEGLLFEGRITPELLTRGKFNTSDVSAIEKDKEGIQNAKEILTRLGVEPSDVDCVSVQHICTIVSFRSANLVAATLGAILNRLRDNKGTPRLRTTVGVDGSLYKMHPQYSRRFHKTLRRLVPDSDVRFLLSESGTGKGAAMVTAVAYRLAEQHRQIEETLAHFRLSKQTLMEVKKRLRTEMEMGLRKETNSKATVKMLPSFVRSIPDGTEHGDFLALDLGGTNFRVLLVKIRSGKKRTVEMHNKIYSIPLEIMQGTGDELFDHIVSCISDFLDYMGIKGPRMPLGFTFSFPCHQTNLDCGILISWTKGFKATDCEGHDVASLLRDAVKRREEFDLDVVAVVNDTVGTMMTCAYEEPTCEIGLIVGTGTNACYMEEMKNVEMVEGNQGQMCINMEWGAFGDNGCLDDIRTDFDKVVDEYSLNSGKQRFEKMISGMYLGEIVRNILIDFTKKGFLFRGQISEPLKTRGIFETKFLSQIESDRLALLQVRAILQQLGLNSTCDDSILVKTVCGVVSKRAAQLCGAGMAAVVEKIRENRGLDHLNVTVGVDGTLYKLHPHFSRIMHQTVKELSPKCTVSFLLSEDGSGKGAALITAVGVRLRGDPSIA
Nature of the assay: Time dependent inhibition of Hexokinase type I activity after 6 h, at 22 degrees celsius, at 5 mM compound.

Assay [9] addresses T3, Hexokinase-1 (Rattus norvegicus). Briefly: Substrate activity for rat hexokinase I as 1:1 Mg complex at 5.0 mM. In a few lines: (§1)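 Hexokinase activity read at 22 °C as A340 change, coupled to glucose-6-phosphate dehydrogenase, in 0.05 M Tris-HCl pH 7.6 with 6.6 mM MgCl2, 10 mM α-D-glucose and 0.93 mM NADP. Donor was 5.0 mM MgATP derivative (1:1 Mg complex) in place of ATP. Yeast HK was isoelectric-focused. Rat HK I and III came from electrofocused liver extract, HK II from dialysed muscle extract.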

The target of assay [10] is T1, Hexokinase-3 (Rattus norvegicus). Briefly: Substrate activity for rat hexokinase III as 1:1 Mg complex at 5.0 mM. The method in brief: as §1
The target of assay [11] is T2, Hexokinase-2 (Rattus norvegicus). Briefly: Substrate activity against Rat hexokinase II as 1:1 Mg complex at 5.0 mM. In a few lines:
as §1

Assay [12] concerns Saccharomyces cerevisiae. Briefly: Substrate activity against yeast hexokinase as 1:1 Mg complexes at 5.0 mM. In a few lines: as §1

Chain of Thymidine kinase (Escherichia coli) (P23331 whole entry, looked up): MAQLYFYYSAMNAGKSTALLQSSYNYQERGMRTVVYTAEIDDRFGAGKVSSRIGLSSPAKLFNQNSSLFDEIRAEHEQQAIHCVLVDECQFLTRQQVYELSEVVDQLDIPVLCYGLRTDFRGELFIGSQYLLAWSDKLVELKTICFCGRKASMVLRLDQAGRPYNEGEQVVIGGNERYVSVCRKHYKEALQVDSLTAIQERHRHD

`CN(CCCCCCN(C)c1ncnc2c1ncn2[C@@H]1O[C@H](COP(=O)(O)OP(=O)(O)OP(=O)(O)O)[C@@H](O)[C@H]1O)C(=O)CCCCCNC(=O)CI` gave a Velocity in assay [1] of 49%. For the same molecule, the inhibition in assay [2] amounted to 0%; in assay [3] it was 5%.
In [1], `CC(=O)NCCCCCC(=O)N(C)CCCCN(C)c1ncnc2c1ncn2[C@@H]1O[C@H](COP(=O)(O)OP(=O)(O)OP(=O)(O)O)[C@@H](O)[C@H]1O` returned a Velocity of 41%. Besides, the inhibition in assay [4] was 0%.
Regarding `Nc1ncnc2c1nc(NCCCCCCNC(=O)CI)n2[C@@H]1O[C@H](COP(=O)(O)OP(=O)(O)OP(=O)(O)O)[C@@H](O)[C@H]1O`, the inhibition (in [5]; in [6]; with Saccharomyces cerevisiae [7]; in assay [8]) was 0% throughout.
Consider `CC(=O)NCCCCCCCCNc1ncnc2c1ncn2[C@@H]1O[C@H](COP(=O)(O)OP(=O)(O)OP(=O)(O)O)[C@@H](O)[C@H]1O`, for which the results for the Relative velocity in assay [9], in assay [10] and in assay [11] were 1.12, 1.25 and 0.6, respectively. In addition, the inhibition (in [5]; in the assay on Saccharomyces cerevisiae [7]; in assay [8]) was 0% throughout.
`Nc1ncnc2c1nc(NCCCCCCCCNC(=O)CI)n2[C@@H]1O[C@H](COP(=O)(O)OP(=O)(O)OP(=O)(O)O)[C@@H](O)[C@H]1O`: the Relative velocity in assay [9] was determined as 1.16; in assay [10], 1.81; in [11] it was 0.82; in the assay on Saccharomyces cerevisiae [12] it was 0.54. In addition, the inhibition in assay [5] and in [4] was 0% in each case.
On to `Nc1ncnc2c1nc(NCCNC(=O)CI)n2[C@@H]1O[C@H](COP(=O)(O)OP(=O)(O)OP(=O)(O)O)[C@@H](O)[C@H]1O`, for which the inhibition in assay [5], in assay [6] and in [8] was 0% each time.
Turning to `O=C(CI)NCCCCCC(=O)NCCCCNc1ncnc2c1ncn2[C@@H]1O[C@H](COP(=O)(O)OP(=O)(O)OP(=O)(O)O)[C@@H](O)[C@H]1O`, the Velocity in assay [1] was 71%. The inhibition (in assay [5]; in the assay on Saccharomyces cerevisiae [7]; in assay [8]; in assay [2]) was 0% throughout.
Consider `Nc1ncnc2c1nc(NCCCCNC(=O)CI)n2[C@@H]1O[C@H](COP(=O)(O)OP(=O)(O)OP(=O)(O)O)[C@@H](O)[C@H]1O`, for which the inhibition in assay [5], in [6] and in [8] was 0% each time.
Take `O=C(CI)NCCC(=O)NCCCCCCNc1ncnc2c1ncn2[C@@H]1O[C@H](COP(=O)(O)OP(=O)(O)OP(=O)(O)O)[C@@H](O)[C@H]1O`: the Velocity in assay [1] came out at 53%. The inhibition in assay [5] was 0%; in assay [6], 0%; in the assay with Saccharomyces cerevisiae [7] it was 0%; in [8], 0%; in assay [2], 0%; in [3], 1%.
`CN(CCCCN(C)c1ncnc2c1ncn2[C@@H]1O[C@H](COP(=O)(O)OP(=O)(O)OP(=O)(O)O)[C@@H](O)[C@H]1O)C(=O)CCCCCCNC(=O)CI`: the Velocity in assay [1] was found to be 55%. Further, the inhibition with Saccharomyces cerevisiae [7] was 0%; in assay [2], 0%; in assay [3], 1%.
As to `O=C(CI)NCCCCCCC(=O)NCCCCCCNc1ncnc2c1ncn2[C@@H]1O[C@H](COP(=O)(O)OP(=O)(O)OP(=O)(O)O)[C@@H](O)[C@H]1O`, the Velocity in assay [1] amounted to 41%. For the same molecule, the inhibition in assay [6] worked out at 0%; with Saccharomyces cerevisiae [7], 0%; in assay [8] it was 0%; in assay [2] it was 0%; in [3], 12%.
